Results published in ChEMBL document CHEMBL4665845, “CRISPR-Cas9 Genome-Wide Knockout Screen Identifies Mechanism of Selective Activity of Dehydrofalcarinol in Mesenchymal Stem-like Triple-Negative Breast Cancer Cells” (2020).
The source made the active and inactive calls. No cut-off for these calls is given here.

How the values were obtained:
BT-549 [1] = assay: Growth inhibition of human BT-549 cells after 48 hrs by SRB assay; assay type: functional; conditions: for CC50: read-out: LC50 (the source's name)
MDA-MB-231 [2] = assay: Growth inhibition of human MDA-MB-231 cells after 48 hrs by SRB assay; assay type: functional; conditions: for CC50: read-out: LC50 (the source's name)
Method in brief: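 Cells were exposed to compound for 48 h, and growth was read by sulforhodamine B staining. TGI (total growth inhibition concentration, μM) was taken from concentration–response curves, n = 3, means ± SEM. MDA-MB-231 cells were grown in IMEM with 10% FBS at 37 °C in 5% CO2.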

Homo sapiens [3] = species: Homo sapiens; assay: Selectivity index, ratio of TGI for growth inhibitor of human BT-549 to TGI for growth inhibitor of human MDA-MB-231; assay type: functional
Homo sapiens [4] = species: Homo sapiens; assay: Selectivity index, ratio of LC50 for growth inhibitor of human […] to LC50 for growth inhibitor of human MDA-MB-231; assay type: functional
Method in brief: (§1)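 Selectivity index is the LC50 of the named TNBC line divided by the LC50 in MDA-MB-231 cells.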

Homo sapiens [5] = species: Homo sapiens; assay: Selectivity index, ratio of LC50 for growth inhibitor of human MDA-MB-468 to LC50 for growth inhibitor of human MDA-MB-231; assay type: functional; method in brief: as §1
MDA-MB-157 = assay: Growth inhibition of human MDA-MB-157 cells after 48 hrs by SRB assay; assay type: functional; conditions: for CC50: read-out: LC50 (the source's name)
Homo sapiens [6] = species: Homo sapiens; assay: Selectivity index, ratio of LC50 for growth inhibitor of human MDA-MB-453 to LC50 for growth inhibitor of human MDA-MB-231; assay type: functional; method in brief: as §1
Homo sapiens [7] = species: Homo sapiens; assay: Selectivity index, ratio of LC50 for growth inhibitor of human MDA-MB-157 to LC50 for growth inhibitor of human MDA-MB-231; assay type: functional; method in brief: as §1
MDA-MB-468 = assay: Growth inhibition of human MDA-MB-468 cells after 48 hrs by SRB assay; assay type: functional; conditions: for CC50: read-out: LC50 (the source's name)
MDA-MB-453 [8] = assay: Growth inhibition of human MDA-MB-453 cells after 48 hrs by SRB assay; assay type: functional; conditions: for CC50: read-out: LC50 (the source's name)
HCC1806 = assay: Growth inhibition of human HCC1806 cells after 48 hrs by SRB assay; assay type: functional; conditions: for CC50: read-out: LC50 (the source's name)
Homo sapiens [9] = species: Homo sapiens; assay: Selectivity index, ratio of LC50 for growth inhibitor of human BT-549 to LC50 for growth inhibitor of human MDA-MB-231; assay type: functional; method in brief: as §1
RD = assay: Antiproliferative activity against human RDES cells assessed as reduction in cell viability after 48 hrs by SRB assay; assay type: functional, cell-based
A673 = assay: Antiproliferative activity against human A673 cells assessed as reduction in cell viability after 48 hrs by SRB assay; assay type: functional, cell-based
MDA-MB-231 [10] = assay: Effect on P70S6K regulation in human MDA-MB-231 cells at 300 nM preincubated for 6 hrs followed FBS-stimulation and measured after 0.25 to 2 hrs by immunoblotting analysis; assay type: functional, cell-based; conditions: time hrs <=8
MDA-MB-231 [11] = assay: Cytotoxicity against HSD17B11 siRNA knock-out human MDA-MB-231 cells assessed as reduction in cell viability at 300 nM incubated for 48 hrs by SRB assay; assay type: functional, cell-based
Method in brief: (§2)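 MDA-MB-231 cells were reverse-transfected with HSD17B11 siRNA (12.5 nM final, 0.025% RNAiMAX, antibiotic-free medium) or mock for 48 h. Cells were then replated, allowed to attach for 4–6 h, and treated for 48 h. Read-out was SRB viability and TGI, n = 3. Knockdown vs mock was compared by paired two-tailed t-test.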

MDA-MB-231 [12] = assay: Effect on Akt regulation in human MDA-MB-231 cells at 300 nM preincubated for 6 hrs followed FBS-stimulation and measured after 0.25 to 2 hrs by immunoblotting analysis; assay type: functional, cell-based; conditions: time hrs <=8
SK-ES1 = assay: Antiproliferative activity against human SK-ES1 cells assessed as reduction in cell viability after 48 hrs by SRB assay; assay type: functional, cell-based
MDA-MB-231 [13] = assay: Cytotoxicity against CRISPR/Cas9-mediated HSD17B11 knock-out human MDA-MB-231 cells at 1 uM incubated for 2 weeks; assay type: functional, cell-based
Method in brief: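 Doxycycline-inducible Cas9 MDA-MB-231 cells were transduced with the pooled Brunello sgRNA lentiviral library (0.005 μg/mL polybrene, 5 h), then selected in 1 μg/mL puromycin for 72 h. Cas9 was induced with 50 ng/mL doxycycline for 48 h. Cells were treated with 1 μM for 14 days, refreshing medium and compound every 3–4 days, and recovered 2 days before sgRNA sequencing. Enrichment was compared with input and vehicle.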

MDA-MB-453 [14] = assay: Cytotoxicity against human MDA-MB-453 cells assessed as reduction in cell viability at 0.03 to 3 uM after 48 hrs in presence of GW9662 by SRB assay; assay type: functional, cell-based; conditions: dose microM 0.03-3, time 48.0 hrs
BT-549 [15] = assay: Cytotoxicity against human BT-549 cells over expressing HSD17B11 assessed as reduction in cell viability at 1 to 10 uM by SRB assay; assay type: functional, cell-based; conditions: dose microM 1-10
Method in brief: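 BT-549 cells were transfected with a plasmid expressing HSD17B11-GFP from a constitutive CMV promoter, with mock-transfected cells as control. Overexpression was confirmed by immunoblot, and sensitivity was measured by SRB assay.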

[16] = biological target: Ribosomal protein S6 kinase beta-1 (Homo sapiens) (UniProt P23443); assay: Inhibition of phosphorylation of P70S6K at T389 residue in human MDA-MB-231 cells at 300 nM preincubated for 6 hrs followed FBS-stimulation and measured after 0.25 to 2 hrs by immunoblotting analysis; assay type: cell-based; conditions: time hrs <=8
Chain of Ribosomal protein S6 kinase beta-1 (Homo sapiens) (P23443 whole entry, looked up): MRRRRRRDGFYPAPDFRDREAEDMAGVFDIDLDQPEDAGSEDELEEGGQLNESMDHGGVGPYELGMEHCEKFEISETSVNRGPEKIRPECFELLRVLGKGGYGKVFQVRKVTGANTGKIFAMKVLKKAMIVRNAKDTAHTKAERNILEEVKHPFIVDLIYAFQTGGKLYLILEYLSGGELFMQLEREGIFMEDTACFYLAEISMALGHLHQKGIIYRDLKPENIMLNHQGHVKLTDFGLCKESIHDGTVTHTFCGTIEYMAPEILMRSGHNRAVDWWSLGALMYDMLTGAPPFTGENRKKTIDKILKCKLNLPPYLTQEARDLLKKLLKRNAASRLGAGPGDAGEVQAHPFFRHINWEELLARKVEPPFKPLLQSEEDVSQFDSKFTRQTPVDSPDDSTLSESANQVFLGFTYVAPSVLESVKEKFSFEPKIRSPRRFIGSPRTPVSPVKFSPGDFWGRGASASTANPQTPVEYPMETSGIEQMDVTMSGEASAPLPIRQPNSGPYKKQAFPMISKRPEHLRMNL

[17] = biological target: Serine/threonine-protein kinase AKT (Homo sapiens) (UniProt P31751+Q9Y243+P31749); assay: Inhibition of phosphorylation of Akt at S473 residue in human MDA-MB-231 cells at 300 nM preincubated for 6 hrs followed FBS-stimulation and measured after 0.25 to 2 hrs by immunoblotting analysis; assay type: cell-based; conditions: time hrs <=8
Chain of Serine/threonine-protein kinase AKT (Homo sapiens) (P31749 whole entry, looked up): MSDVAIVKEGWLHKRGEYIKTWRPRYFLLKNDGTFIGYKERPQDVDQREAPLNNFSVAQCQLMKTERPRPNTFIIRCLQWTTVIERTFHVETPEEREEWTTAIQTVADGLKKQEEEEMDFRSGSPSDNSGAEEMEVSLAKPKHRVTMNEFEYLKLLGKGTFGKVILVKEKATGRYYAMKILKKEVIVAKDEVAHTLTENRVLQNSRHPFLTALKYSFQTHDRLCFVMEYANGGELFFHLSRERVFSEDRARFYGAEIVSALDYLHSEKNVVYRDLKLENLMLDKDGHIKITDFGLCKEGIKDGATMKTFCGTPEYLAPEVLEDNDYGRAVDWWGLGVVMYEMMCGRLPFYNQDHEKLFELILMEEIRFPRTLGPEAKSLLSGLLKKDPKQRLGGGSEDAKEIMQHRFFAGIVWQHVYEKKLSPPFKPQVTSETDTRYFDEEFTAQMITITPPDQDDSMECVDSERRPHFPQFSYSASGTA
Chain of Serine/threonine-protein kinase AKT (Homo sapiens) (P31751 whole entry, looked up): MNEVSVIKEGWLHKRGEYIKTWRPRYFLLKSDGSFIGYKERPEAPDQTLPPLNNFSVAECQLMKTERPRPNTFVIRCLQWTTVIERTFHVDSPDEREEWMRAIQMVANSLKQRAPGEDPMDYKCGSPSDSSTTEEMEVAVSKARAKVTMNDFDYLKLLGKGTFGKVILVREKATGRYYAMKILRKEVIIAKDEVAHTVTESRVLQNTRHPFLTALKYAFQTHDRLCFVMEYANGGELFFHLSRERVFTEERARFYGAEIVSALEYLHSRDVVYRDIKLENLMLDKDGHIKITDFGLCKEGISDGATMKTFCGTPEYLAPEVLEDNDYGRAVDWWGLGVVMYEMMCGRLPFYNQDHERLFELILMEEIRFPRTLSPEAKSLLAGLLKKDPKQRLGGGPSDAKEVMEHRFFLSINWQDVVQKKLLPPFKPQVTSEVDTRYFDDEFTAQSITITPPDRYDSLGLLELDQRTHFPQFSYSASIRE
Chain of Serine/threonine-protein kinase AKT (Homo sapiens) (Q9Y243 whole entry, looked up): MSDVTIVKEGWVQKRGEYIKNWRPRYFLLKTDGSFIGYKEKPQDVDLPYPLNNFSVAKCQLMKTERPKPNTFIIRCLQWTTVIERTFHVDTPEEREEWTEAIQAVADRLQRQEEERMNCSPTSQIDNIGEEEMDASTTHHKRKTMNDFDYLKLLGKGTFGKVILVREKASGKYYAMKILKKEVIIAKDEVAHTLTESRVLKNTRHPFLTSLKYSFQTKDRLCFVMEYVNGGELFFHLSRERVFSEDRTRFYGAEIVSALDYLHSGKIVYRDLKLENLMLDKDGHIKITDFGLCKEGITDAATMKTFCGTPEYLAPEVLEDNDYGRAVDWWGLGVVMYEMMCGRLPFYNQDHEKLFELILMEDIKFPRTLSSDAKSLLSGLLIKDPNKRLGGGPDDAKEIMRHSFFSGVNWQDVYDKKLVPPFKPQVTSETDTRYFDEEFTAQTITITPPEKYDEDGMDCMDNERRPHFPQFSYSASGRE

[18] = biological target: Mitogen-activated protein kinase; ERK1/ERK2 (Homo sapiens) (UniProt P27361+P28482); assay: Inhibition of phosphorylation of Erk1/2 in human MDA-MB-231 cells at 300 nM preincubated for 6 hrs followed FBS-stimulation and measured after 0.25 to 2 hrs by immunoblotting analysis; assay type: cell-based; conditions: time hrs <=8
Chain of Mitogen-activated protein kinase; ERK1/ERK2 (Homo sapiens) (P27361 whole entry, looked up): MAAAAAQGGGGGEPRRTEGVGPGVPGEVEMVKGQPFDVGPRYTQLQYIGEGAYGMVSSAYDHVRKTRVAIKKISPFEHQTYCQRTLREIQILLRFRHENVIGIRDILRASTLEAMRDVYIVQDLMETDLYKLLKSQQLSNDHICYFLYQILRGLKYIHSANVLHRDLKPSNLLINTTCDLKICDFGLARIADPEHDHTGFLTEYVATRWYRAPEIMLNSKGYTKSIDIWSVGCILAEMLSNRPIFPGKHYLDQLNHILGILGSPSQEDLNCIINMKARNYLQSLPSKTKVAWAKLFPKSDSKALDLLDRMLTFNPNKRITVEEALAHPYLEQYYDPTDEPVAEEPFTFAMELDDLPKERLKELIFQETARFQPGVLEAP
Chain of Mitogen-activated protein kinase; ERK1/ERK2 (Homo sapiens) (P28482 whole entry, looked up): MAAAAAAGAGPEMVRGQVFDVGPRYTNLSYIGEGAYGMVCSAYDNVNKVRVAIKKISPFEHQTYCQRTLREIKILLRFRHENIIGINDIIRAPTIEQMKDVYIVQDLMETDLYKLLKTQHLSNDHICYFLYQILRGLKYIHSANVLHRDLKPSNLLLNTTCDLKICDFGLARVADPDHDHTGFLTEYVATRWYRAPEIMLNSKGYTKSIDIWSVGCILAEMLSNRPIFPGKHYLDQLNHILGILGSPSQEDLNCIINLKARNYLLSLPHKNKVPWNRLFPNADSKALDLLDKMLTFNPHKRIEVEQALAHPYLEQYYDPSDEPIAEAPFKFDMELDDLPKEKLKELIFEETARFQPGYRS

MDA-MB-231 [19] = assay: Cytotoxicity against human MDA-MB-231 cells assessed as reduction in cell viability at 0.03 to 3 uM after 48 hrs in presence of GW9662 by SRB assay; assay type: functional, cell-based; conditions: dose microM 0.03-3, time 48.0 hrs
MDA-MB-231 [20] = assay: Induction of cell cycle arret in human MDA-MB-231 cells assessed as S phase accumulation at LC50 concentration after 18 hrs by Krishan's staining based cell analyzer method; assay type: functional
Method in brief: (§3)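 MDA-MB-231 cells were treated at the LC50 concentration for 18 h, and cell cycle distribution was then assessed.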

MDA-MB-231 [21] = assay: Induction of cell cycle arret in human MDA-MB-231 cells assessed as G2/M phase accumulation at LC50 concentration after 18 hrs by Krishan's staining based cell analyzer method; assay type: functional; method in brief: as §3
MDA-MB-231 [22] = assay: Cytotoxicity against human MDA-MB-231 cells harboring CRISPR/Cas9 assessed as reduction in cell viability at 300 nM by SRB assay; assay type: functional, cell-based
[23] = Ratio of TGI for cytotoxicity against HSD17B11 siRNA knock-out human MDA-MB-231 cells to TGI for cytotoxicity against human MDA-MB-231 cells; assay type: functional; method in brief: as §2
TC-32 = assay: Antiproliferative activity against human TC-32 cells assessed as reduction in cell viability after 48 hrs by SRB assay; assay type: functional, cell-based
MDA-MB-231 [24] = assay: Effect on Erk1/2 regulation in human MDA-MB-231 cells at 300 nM preincubated for 6 hrs followed FBS-stimulation and measured after 0.25 to 2 hrs by immunoblotting analysis; assay type: functional, cell-based; conditions: time hrs <=8
MDA-MB-231 [25] = assay: Induction of cell cycle arret in human MDA-MB-231 cells assessed as G1 phase accumulation at LC50 concentration after 18 hrs by Krishan's staining based cell analyzer method; assay type: functional; method in brief: as §3

C=CCCCCC(O)/C=C/C#CC#CC(O)CC (mixture of isomers)
TGI (BT-549 [1]): > 10000 nM
TGI (MDA-MB-231 [2]): 4800 nM

C=CCCC/C=C\CC#CC#CC(O)C=C (mixture of isomers)
TGI (BT-549 [1]): 2400 nM
TGI (MDA-MB-231 [2]): 490 nM
Selectivity Index (Homo sapiens [3]): 4.9

C=C[C@@H](O)C#CC#C[C@@H](O)/C=C\CCCCCCC [FALCARINDIOL]
TGI (BT-549 [1]): 9000 nM
TGI (MDA-MB-231 [2]): 6000 nM
Selectivity Index (Homo sapiens [3]): 1.5

C=CCCCCC/C=C\CC#CC#C[C@@H](O)C=C
RatioLC50 (Homo sapiens [4]): 7.1
RatioLC50 (Homo sapiens [5]): 26
GI50 (MDA-MB-157): 59 nM
TGI (MDA-MB-157): 130 nM
CC50 (MDA-MB-157): 290 nM
RatioLC50 (Homo sapiens [6]): > 29
GI50 (BT-549 [1]): 220 nM
TGI (BT-549 [1]): 420 nM
CC50 (BT-549 [1]): 900 nM
RatioLC50 (Homo sapiens [7]): 1.7
GI50 (MDA-MB-468): 850 nM
TGI (MDA-MB-468): 2000 nM
CC50 (MDA-MB-468): 4400 nM
GI50 (MDA-MB-231 [2]): 51 nM
TGI (MDA-MB-231 [2]): 89 nM
CC50 (MDA-MB-231 [2]): 170 nM
GI50 (MDA-MB-453 [8]): 2800 nM
TGI (MDA-MB-453 [8]): > 5000 nM
CC50 (MDA-MB-453 [8]): > 5000 nM
GI50 (HCC1806): 300 nM
TGI (HCC1806): 540 nM
CC50 (HCC1806): 1200 nM
RatioLC50 (Homo sapiens [9]): 5.3
Selectivity Index (Homo sapiens [3]): 7.3

C=CCCCCC/C=C\CC#CC#CC(O)C=C (mixture of isomers)
Activity (RD): Active
Activity (A673): Active
Activity (MDA-MB-231 [10]): inactive
Activity (MDA-MB-231 [11]): inactive
Activity (MDA-MB-231 [12]): inactive
Activity (SK-ES1): Active
Activity (MDA-MB-231 [13]): inactive
Activity (MDA-MB-453 [14]): Active
Activity (BT-549 [15]): inactive
inhibition [16]: inactive
inhibition [17]: inactive
inhibition [18]: inactive
Activity (MDA-MB-231 [19]): Active
Activity (MDA-MB-231 [20]): inactive
Activity (MDA-MB-231 [21]): inactive
Activity (MDA-MB-231 [22]): Active
Ratio [23]: 1.7
Activity (TC-32): Active
Activity (MDA-MB-231 [24]): inactive
Activity (MDA-MB-231 [25]): inactive

C=CCCC/C=C\C(C#CC#C[C@H](O)C=C)OC(C)=O (some centres not stated)
TGI (BT-549 [1]): 2000 nM
TGI (MDA-MB-231 [2]): 2500 nM
Selectivity Index (Homo sapiens [3]): 0.8

C=CCCCC/C=C\CC#CC#C[C@@H](O)C=C
RatioLC50 (Homo sapiens [4]): 9
RatioLC50 (Homo sapiens [5]): 26
GI50 (MDA-MB-157): 190 nM
TGI (MDA-MB-157): 300 nM
CC50 (MDA-MB-157): 510 nM
RatioLC50 (Homo sapiens [6]): 47
GI50 (BT-549 [1]): 390 nM
TGI (BT-549 [1]): 850 nM
CC50 (BT-549 [1]): 1900 nM
RatioLC50 (Homo sapiens [7]): 2.4
GI50 (MDA-MB-468): 1300 nM
TGI (MDA-MB-468): 3100 nM
CC50 (MDA-MB-468): 5400 nM
GI50 (MDA-MB-231 [2]): 74 nM
TGI (MDA-MB-231 [2]): 120 nM
CC50 (MDA-MB-231 [2]): 210 nM
GI50 (MDA-MB-453 [8]): 1700 nM
TGI (MDA-MB-453 [8]): 5100 nM
CC50 (MDA-MB-453 [8]): 9800 nM
GI50 (HCC1806): 390 nM
TGI (HCC1806): 880 nM
CC50 (HCC1806): 1900 nM
RatioLC50 (Homo sapiens [9]): 9
Selectivity Index (Homo sapiens [3]): 4.7

C=C[C@@H](O)C#CC#CC/C=C\CCCCCCC
TGI (BT-549 [1]): 9000 nM
TGI (MDA-MB-231 [2]): 6000 nM
Selectivity Index (Homo sapiens [3]): 1.5
